Publication PMC10085944 (Clinical Pharmacokinetics, 2023)
Where two headings read alike, the source gives them in different places.

Key:
[1] = SC; slow release of M1 and M2 from the SC depot; cited from earlier work
[2] = Safety and tolerability assessment in the Phase 1 renal impairment trial; type: in vivo, human
In short: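 Subjects admitted the day before a single 10 mg SC abdominal dose, kept on site for the first 3 days, then seen as outpatients daily to Day 8, with follow-up on Day 11. Ongoing monitoring covered AE recording (MedDRA preferred terms), vital signs, 12-lead ECGs, clinical laboratory tests, physical examinations and injection-site reactions.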

[3] = cited from earlier work
[4] = SBS patients; dose reduction by 50% recommended; cited from earlier work

## Glepaglutide
[1]
  effective half-life: 88.3 h
[2]; 16 subjects, single SC dose glepaglutide 10 mg
  serious AEs, deaths, or AEs leading to trial withdrawal: no serious AEs, deaths, or AEs leading to trial withdrawal
[2]; reported in 3 of 16 subjects, single SC dose 10 mg
  total number of AEs (all non-serious and mild): 6
[2]; single SC dose 10 mg, normal renal function and severe renal impairment or ESRD
  overall safety and tolerability: safe and well tolerated

## native GLP-2: 33-amino acid intestinal growth factor secreted in response to nutrient intake
[3]; native GLP-2, in vivo
  half-life: 5 to 7 min

## teduglutide
[4]
  AUC0–∞ and Cmax in moderate or severe renal impairment/ESRD: elevated
[3]; teduglutide
  half-life: approximately 2 h
